Activity calls are given as the source filed them. The rule behind the calls is not given here.
Experiments:
U2OS [1] = assay: Effect on RNAPII total protein expression in human U2OS cells at 2.5 to 20 uM incubated for 48 hrs by Western blot analysis; type: functional, cell-based; details: dose 2.5-20 µM
How it was run: (§1)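 Cells seeded in 6-well plates (6 × 10^5 cells/well) and treated with 2.5, 5, 10, 20 μM for 48 h. RIPA lysates resolved by SDS-PAGE and blotted to nitrocellulose. Primary antibodies to CDK9, RNAPII ser2, total RNAPII, MCL-1, BIRC5 and tubulin (1:1000, 4 °C overnight), then IR-dye secondaries; infrared imaging. Densitometry relative to tubulin, mean ± SE in triplicate.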

U2OS [2] = assay: Cytotoxicity against human U2OS cells assessed as inhibition of cell proliferation incubated for 5 days by MTT assay; type: functional, cell-based
How it was run: (§2)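 Cells in RPMI 1640 with 10% FBS, seeded at 4 × 10^3 cells/well in 96-well plates and exposed to 0, 2.5, 5, 10, 20 μM for 5 days. MTT (5 mg/mL stock) added for 4 h at 37 °C; formazan dissolved in acid isopropanol and read at 490 nm. IC50 from the dose–response; mean ± SE of 2 experiments in triplicate.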

KHOS/NP [3] = assay: Cytotoxicity against human KHOS/NP cells assessed as inhibition of cell proliferation incubated for 5 days by MTT assay; type: functional, cell-based; how it was run: as §2
U2OS [4] = assay: Cytotoxicity against human U2OS cells assessed as morphological changes incubated for 3 days by microscopic analysis; type: functional, cell-based; details: dose 2.5-20 µM, time 3.0 day
How it was run: (§3)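 Cells treated with 0, 2.5, 5, 10, 20 μM for 72 h, then examined by light microscopy for morphology and number of viable cells.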

KHOS/NP [5] = assay: Cytotoxicity against human KHOS/NP cells assessed as morphological changes incubated for 3 days by microscopic analysis; type: functional, cell-based; details: dose 2.5-20 µM, time 3.0 day; how it was run: as §3
U2OS [6] = assay: Cytotoxicity against human U2OS cells assessed as reduction in viable cell number incubated for 3 days by microscopic analysis; type: functional, cell-based; details: dose 2.5-20 µM, time 3.0 day; how it was run: as §3
KHOS/NP [7] = assay: Cytotoxicity against human KHOS/NP cells assessed as reduction in viable cell number incubated for 3 days by microscopic analysis; type: functional, cell-based; details: dose 2.5-20 µM, time 3.0 day; how it was run: as §3
[8] = target: Cyclin-dependent kinase 9 (Homo sapiens) (UniProt P50750); assay: Inhibition of CDK9 in human U2OS cells assessed as reduction in phosphorylated RNAPII protein expression at Ser2 residue incubated for 48 hrs by Western blot analysis; type: cell-based; details: dose 2.5-20 µM; how it was run: as §1
Chain of Cyclin-dependent kinase 9 (Homo sapiens) (P50750 whole entry): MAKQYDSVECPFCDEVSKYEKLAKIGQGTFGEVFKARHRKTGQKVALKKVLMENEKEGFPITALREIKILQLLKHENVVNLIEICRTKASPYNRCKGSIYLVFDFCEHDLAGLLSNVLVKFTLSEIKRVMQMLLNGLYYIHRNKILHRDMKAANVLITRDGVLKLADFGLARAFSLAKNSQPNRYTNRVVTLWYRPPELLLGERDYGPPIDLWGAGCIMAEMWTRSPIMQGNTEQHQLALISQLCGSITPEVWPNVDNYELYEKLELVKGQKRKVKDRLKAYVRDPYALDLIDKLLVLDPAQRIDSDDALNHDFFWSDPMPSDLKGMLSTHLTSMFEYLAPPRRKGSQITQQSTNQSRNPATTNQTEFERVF

[9] = target: Cyclin-dependent kinase 9 (Homo sapiens) (UniProt P50750); assay: Inhibition of CDK9 in human KHOS/NP cells assessed as reduction in phosphorylated RNAPII protein expression at Ser2 residue incubated for 48 hrs by Western blot analysis; type: cell-based; details: dose 2.5-20 µM; how it was run: as §1
[10] = target: Cyclin-dependent kinase 9 (Homo sapiens) (UniProt P50750); assay: Inhibition of CDK9 in human U2OS cells assessed as reduction in MCL-1 protein expression incubated for 48 hrs by Western blot analysis; type: cell-based; details: dose 2.5-20 µM; how it was run: as §1
[11] = target: Cyclin-dependent kinase 9 (Homo sapiens) (UniProt P50750); assay: Inhibition of CDK9 in human KHOS/NP cells assessed as reduction in MCL-1 protein expression incubated for 48 hrs by Western blot analysis; type: cell-based; details: dose 2.5-20 µM; how it was run: as §1
[12] = target: Cyclin-dependent kinase 9 (Homo sapiens) (UniProt P50750); assay: Inhibition of CDK9 in human U2OS cells assessed as reduction in BIRC5 protein expression incubated for 48 hrs by Western blot analysis; type: cell-based; details: dose 2.5-20 µM; how it was run: as §1
[13] = target: Cyclin-dependent kinase 9 (Homo sapiens) (UniProt P50750); assay: Inhibition of CDK9 in human KHOS/NP cells assessed as reduction in BIRC5 protein expression incubated for 48 hrs by Western blot analysis; type: cell-based; details: dose 2.5-20 µM; how it was run: as §1
KHOS/NP [14] = assay: Effect on RNAPII total protein expression in human KHOS/NP cells at 2.5 to 20 uM incubated for 48 hrs by Western blot analysis; type: functional, cell-based; details: dose 2.5-20 µM; how it was run: as §1
U2OS [15] = assay: Effect on CDK9 protein expression in human U2OS cells at 2.5 to 20 uM incubated for 48 hrs by Western blot analysis; type: functional, cell-based; details: dose 2.5-20 µM; how it was run: as §1
KHOS/NP [16] = assay: Effect on CDK9 protein expression in human KHOS/NP cells at 2.5 to 20 uM incubated for 48 hrs by Western blot analysis; type: functional, cell-based; details: dose 2.5-20 µM; how it was run: as §1
U2OS [17] = assay: Induction of apoptosis in human U2OS cells assessed as viable cells at 10 uM by Annexin V/PI staining based flow cytometry analysis (reference value: 94.5%); type: functional; details: read-out: Activity
U2OS [18] = assay: Induction of apoptosis in human U2OS cells assessed as early apoptotic cells at 10 uM by Annexin V/PI staining based flow cytometry analysis (reference value: 5%); type: functional
U2OS [19] = assay: Induction of apoptosis in human U2OS cells assessed as late apoptotic cells at 10 uM by Annexin V/PI staining based flow cytometry analysis (reference value: 0.4%); type: functional
U2OS [20] = assay: Induction of apoptosis in human U2OS cells assessed as dead cells at 10 uM by Annexin V/PI staining based flow cytometry analysis (reference value: 0.1%); type: functional
KHOS/NP [21] = assay: Induction of apoptosis in human KHOS/NP cells assessed as viable cells at 10 uM by Annexin V/PI staining based flow cytometry analysis (reference value: 94.1%); type: functional; details: read-out: Activity
KHOS/NP [22] = assay: Induction of apoptosis in human KHOS/NP cells assessed as early apoptotic cells at 10 uM by Annexin V/PI staining based flow cytometry analysis (reference value: 5.3%); type: functional
KHOS/NP [23] = assay: Induction of apoptosis in human KHOS/NP cells assessed as late apoptotic cells at 10 uM by Annexin V/PI staining based flow cytometry analysis (reference value: 0.3%); type: functional
U2OS [24] = assay: Inhibition of colony formation in human U2OS cells assessed as reduction in colony number and size incubated for 12 days by Giemsa staining based analysis; type: functional, cell-based; details: dose 5-10 µM, time 12.0 day
How it was run: (§4)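 Seeded at 150 cells/well in 12-well plates with 0, 5 or 10 μM inhibitor; 12 days at 37 °C. Colonies fixed 10 min in methanol, stained 20 min with 10% Giemsa and photographed.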

KHOS/NP [25] = assay: Inhibition of colony formation in human KHOS/NP cells assessed as reduction in colony number and size incubated for 12 days by Giemsa staining based analysis; type: functional, cell-based; details: dose 5-10 µM, time 12.0 day; how it was run: as §4
U2OS [26] = assay: Inhibition of cell migration in human U2OS cells at 10 uM by wound healing assay; type: functional, cell-based; details: time 24-72 hrs
How it was run: (§5)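 Monolayers of 4 × 10^5 cells/well in 6-well plates, grown overnight, scratched with two parallel lines, then exposed to 10 μM in 2% FBS medium for 72 h. Photographed at 0, 24, 48, 72 h; width measured at five sites per image. Migration distance = (width at 0 h − width at time point)/2.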

KHOS/NP [27] = assay: Inhibition of cell migration in human KHOS/NP cells at 10 uM by wound healing assay; type: functional, cell-based; details: time 24-72 hrs; how it was run: as §5
U2OS [28] = assay: Antitumor activity against human U2OS cells cultured as 3D spheroids assessed as reduction in spheroid diameter at 10 uM incubated for 12 days with media replacement for every 24 to 48 hrs and measured every 2 days by Calcein AM staining based fluorescence microscopic analysis relative to control; type: functional; parameters: scale not given: the % may be the effect or the level left; details: time 12 day
How it was run: (§6)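 Spheroids grown in 3D hydrogel culture plates, 2 × 10^5 cells/well, with 10 μM inhibitor added at seeding; untreated cells as blank control. 37 °C, 5% CO2, medium changed every 24–48 h. Diameter photographed every 2 days; at 12 days spheroids harvested, stained 15 min with 0.25 μM Calcein AM and imaged by fluorescence microscopy. Mean ± SE of 2 experiments in triplicate.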

KHOS/NP [29] = assay: Antitumor activity against human KHOS/NP cells cultured as 3D spheroids assessed as reduction in spheroid diameter at 10 uM incubated for 12 days with media replacement for every 24 to 48 hrs and measured every 2 days by Calcein AM staining based fluorescence microscopic analysis relative to control; type: functional; parameters: scale not given: the % may be the effect or the level left; details: time 12 day; how it was run: as §6

With `COc1ccccc1-c1cc(Nc2cccc(CS(N)(=O)=O)c2)ncn1` the Activity (U2OS [1]) was “inactive”, the IC50 (U2OS [2]; 120 h) was 5.8 µM and the Activity (U2OS [2]; time 5.0 day) was “Dose-Dependent Effect”. The IC50 (KHOS/NP [3]; 120 h) was 6.5 µM, the Activity (KHOS/NP [3]; time 5.0 day) was “Dose-Dependent Effect” and the Activity (U2OS [4]) was “Dose-Dependent Effect”. For the same molecule, the Activity (KHOS/NP [5]) was “Dose-Dependent Effect”, the Activity (U2OS [6]) was “Dose-Dependent Effect” and the Activity (KHOS/NP [7]) was “Dose-Dependent Effect”. For the same molecule, the inhibition [8] was “Dose-Dependent Effect”, the inhibition [9] was “Dose-Dependent Effect” and the inhibition [10] was “Dose-Dependent Effect”. For the same molecule, the inhibition [11] was “Dose-Dependent Effect”, the inhibition [12] was “Dose-Dependent Effect” and the inhibition [13] was “Dose-Dependent Effect”. For the same molecule, the Activity (KHOS/NP [14]) was “inactive”, the Activity (U2OS [15]) was “inactive” and the Activity (KHOS/NP [16]) was “inactive”. For the same molecule, the viability at 10 µM (U2OS [17]) was 91.8%, the Activity (U2OS [18]) was 6.4% and the Activity (U2OS [19]) was 1.5%. The Activity (U2OS [20]) was 0.3%, the viability at 10 µM (KHOS/NP [21]) was 88.5% and the Activity (KHOS/NP [22]) was 2.8%. For the same molecule, the Activity (KHOS/NP [23]) was 6%, the inhibition (U2OS [24]) was “Dose-Dependent Effect” and the inhibition (KHOS/NP [25]) was “Dose-Dependent Effect”. The inhibition (U2OS [26]) was “Dose-Dependent Effect”, the inhibition (KHOS/NP [27]) was “Dose-Dependent Effect” and the Activity (U2OS [28]) was 57.4%. It also gave an Activity (KHOS/NP [29]) of 48.8%.

Reference: ChEMBL document CHEMBL5647695, “Cyclin-dependent kinase 9 (CDK9) is a novel prognostic marker and therapeutic target in osteosarcoma” (EBioMedicine, 2019)
